# Calls of active or inactive are those of the source. The calls are words filed in the database; no cut-off is given here.
# Assays:
# [1] = tested on: A-375; assay: Cytotoxicity against human A375 cells expressing p53 wild type assessed as cell viability at 1 uM after 24 hrs by MTT assay; type: functional; conditions: A-375, 24 h, read-out: Activity
# In short: (§1)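 Cells were exposed to compound at 1 µM for 24 h, then growth and viability were read by MTT assay. Media: A375 in DMEM; RPMI7951 and MCF-7 in MEM; A549 in RPMI1640; H1299 in DMEM-F12; all with 10% FCS and penicillin/streptomycin, at 37 °C and 5% CO2. Fibroblasts came from adult foreskin. DMSO stocks were 10 mM.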
# [2] = Cytotoxicity against human RPMI7951 cells expressing p53 mutant assessed as cell viability at 1 uM after 24 hrs by MTT assay; type: functional; conditions: RPMI-7951, 24 h, read-out: Activity; in short: as §1
# [3] = tested on: MCF7; assay: Cytotoxicity against human MCF7 cells expressing p53 wild type assessed as cell viability at 1 uM after 24 hrs by MTT assay; type: functional; conditions: MCF7, 24 h, read-out: Activity; in short: as §1
# [4] = tested on: A549; assay: Cytotoxicity against human A549 cells assessed as cell viability at 1 uM after 24 hrs by MTT assay; type: functional; conditions: A549, 24 h, read-out: Activity; in short: as §1
# [5] = Cytotoxicity against p53 knockout human H1299 cells assessed as cell viability at 1 uM after 24 hrs by MTT assay; type: functional; conditions: NCI-H1299, 24 h, read-out: Activity; in short: as §1
# [6] = Cytotoxicity against human fibroblast cells expressing p53 wild type assessed as cell viability at 1 uM after 24 hrs by MTT assay; type: cell-based; conditions: read-out: Activity; in short: as §1
# [7] = tested on: A-375; assay: Induction of apoptosis in human A375 cells expressing p53 wild type assessed as increase in p53 levels at 0.5 uM after 24 hrs by western blot analysis; type: functional, cell-based
# In short: (§2)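 A375 cells were exposed to 0.5 µM for 24 h, and lysates were immunoblotted with specific antibodies (p53, Cdc25c, p-Chk1, Bcl-xL, PARP, caspase-3). GAPDH served as loading control. Three independent experiments.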
# [8] = tested on: A-375; assay: Induction of apoptosis in human A375 cells expressing p53 wild type assessed as decrease in Bcl-xl levels at 0.5 uM after 24 hrs by western blot analysis; type: functional, cell-based; in short: as §2
# [9] = tested on: A-375; assay: Induction of apoptosis in human A375 cells expressing p53 wild type assessed as increase in cleaved caspase-3 levels at 0.5 uM after 24 hrs by western blot analysis; type: functional, cell-based; in short: as §2
# [10] = tested on: A-375; assay: Induction of apoptosis in human A375 cells expressing p53 wild type assessed as increase in cleaved PARP levels at 0.5 uM after 24 hrs by western blot analysis; type: functional, cell-based; in short: as §2
SMILES,viability at 1 µM [1] [%],viability at 1 µM [2] [%],viability at 1 µM [3] [%],viability at 1 µM [4] [%],viability at 1 µM [5] [%],"viability at 24 h, 1 µM [6] [%]",Activity [7],Activity [8],Activity [9],Activity [10]
COc1cc2c(cc1OCCCCNC(=O)c1cc(OC)c(OC)c(OC)c1)N=C[C@@H]1CCCN1C2=O,79.5,83,96.3,100,95,98.2,,,,
COc1cc2c(cc1OCCCOc1cc(OC)c(OC)c(OC)c1)N=C[C@@H]1CCCN1C2=O,69.7,59.5,51.7,88.7,71.9,97.3,Active,Active,Active,Active
COc1cc2c(cc1OCCCCCCNC(=O)c1cc(OC)c(OC)c(OC)c1)N=C[C@@H]1CCCN1C2=O,86.5,69.6,95.4,101,92.4,94.9,,,,
COc1cc2c(cc1OCCCCCNC(=O)c1cc(OC)c(OC)c(OC)c1)N=C[C@@H]1CCCN1C2=O,74.7,111,101,96.8,96.9,98.7,,,,

# Source: ChEMBL document CHEMBL3763092, “Design and synthesis of pyrrolobenzodiazepine-gallic hybrid agents as p53-dependent and -independent apoptogenic signaling in melanoma cells” (Eur J Med Chem, 2016)
